The values below come from ChEMBL document CHEMBL1158161, “Study of chemical stability of antivirally active 5-azacytosine acyclic nucleoside phosphonates using NMR spectroscopy” (Bioorg Med Chem, 2008).

Data set [1] can be described thus: Stability in phosphate buffer at pH 4.0 assessed as half life. It is filed as physicochemical. The method in brief:
(§1)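 Hydrolytic decomposition was followed by ¹H NMR on 30 mg samples in D₂O, with spectra recorded periodically. Media were 1 M glycine (pH 5.75), PBS (pH 7.4, phosphate with NaCl), or 50 mM phosphate at pH 4.0 or 10.0. Buffers were made in H₂O, lyophilized and redissolved in D₂O. Low-field signals were integrated to give a rate constant k and a half-life.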

Data set [2] is described as follows: Stability in 1 M glycine solution at pH 5.8 assessed as half life. Format: physicochemical. The method in brief: as §1
Data set [3] in a line: Stability in PBS at pH 7.4 assessed as half life. It is filed as physicochemical. The method in brief: as §1
Data set [4] is described as follows: Stability in phosphate buffer at pH 10.0 assessed as half life. It is filed as physicochemical. The method in brief: as §1
A further data set relates to Human alphaherpesvirus 1. Put plainly: Antiviral activity against HSV1. Format: functional, organism-based.
Another data set has as its system Human alphaherpesvirus 3. Put plainly: Antiviral activity against VZV. It is filed as functional, organism-based.
The next data set deals with Human betaherpesvirus 5. Briefly: Antiviral activity against HCMV. It is filed as functional, organism-based.
The test system of a further data set is Human betaherpesvirus 6. Briefly: Antiviral activity against HHV6. Format: functional, organism-based.
The next data set deals with Vaccinia virus. Briefly: Antiviral activity against vaccinia virus. It is filed as functional, organism-based. Particulars: Orthopoxvirus vaccinia.
Data set [5] is described as follows: Stability in 1 M glycine solution assessed as half life. Format: physicochemical. The essentials:
as §1

Data set [6] can be described thus: Stability in PBS assessed as half life. It is filed as physicochemical. The essentials: as §1
The nature of data set [7]: Cytotoxicity against HEL cells. Format: cell-based. Conditions: human.

In brackets after ≈: the same amount, converted by molar mass. Some results are limits rather than exact numbers.

For `Nc1ncn(C[C@H](O)CO)c(=O)n1`, the half-life was 17.8 days in [1], 15.8 days in [2], 19.6 days in data set [3] and 10.3 days in data set [4].

Regarding `CCCCCCCCCCCCCCCCCCOP1(=O)CO[C@@H](Cn2cnc(N)nc2=O)CO1` (stereo not given in full), the EC50 in the data set on Human alphaherpesvirus 1 is 0.003 µg/mL (≈ 0.00583 µM); in the data set with Human alphaherpesvirus 3, at most 0.00014 µg/mL; in the data set with Human betaherpesvirus 5, at most 0.00014 µg/mL; in the data set on Human betaherpesvirus 6, 0.008 µg/mL (≈ 0.0155 µM); in the data set on Vaccinia virus, 0.037 µg/mL (≈ 0.0719 µM).

`NC(N)=NC(=O)NCCOCP(=O)(O)O`: the half-life is 26.2 days in [5] and 39.3 days in data set [6]. This molecule also came in with a CC50 in data set [7] of over 100 µg/mL. The molecule also gave an MCC in data set [7] of over 100 µg/mL.

Turning to `NC(N)=NC(=O)NC[C@@H](COC=O)OCP(=O)(O)O`, the half-life in [5] is 4.75 days. Further, the half-life in [6] was 4.98 days. Besides, in [7], the 50% cytotoxic concentration (CC50) was over 100 µg/mL and the MCC is over 100 µg/mL.

As for `NC(N)=NC(=O)NC[C@H](O)CO`, the half-life was 16.1 days in data set [5] and 19.6 days in [6]. In [7], the cytotoxic concentration (CC50) is over 100 µg/mL. This molecule also gave an MCC in [7] of over 100 µg/mL.

`NC(N)=NC(=O)NC[C@H]1COP(=O)(O)CO1`: the half-life in [5] is 14.7 days. Besides, in data set [6], the half-life was 29.7 days. Besides, in data set [7], the CC50 was over 100 µg/mL and the MCC was over 100 µg/mL.
